From ChEMBL document CHEMBL4689842, “EUbOPEN Chemogenomics Library wave 1” (2021)
Several values for one entry are separate records, joined by “and”; a condition that tells them apart may be missing. Equal entries are not always repeated.

Tests used:
Format in all cases: toxicity, cell-based
[1] = system: U2OS; assay: Multiplex assay against U2OS; details: human
How it was run: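 Tubulin, mitochondrial-mass and membrane-permeability phenotypes are per cents of healthy-nucleus cells. Cells were gated by CellPathfinder machine learning into Hoechst high-intensity objects or normal cells, normal cells into healthy, pyknosed or fragmented nuclei, and pyknosed cells into mitotic or apoptotic. Before that, live cells stained at seeding with Hoechst33342, BioTracker Green Microtubule Cytoskeleton Dye, MitoTracker Red and Annexin V Alexa Fluor 680 were imaged on a CQ1 microscope at 37°C and 5% CO2 after compound addition.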

[2] = system: HEK-293T; assay: Incucyte cell viability with HEK293T; details: human, 10 µM, compound concentration 10 uM; further: filed as whole numbers so only -1 and 0 and 1 occur
[3] = system: Fibroblast; assay: Incucyte cell viability with human fibroblast; details: 10 µM, compound concentration 10 uM; further: filed as whole numbers so only -1 and 0 and 1 occur
[4] = system: U2OS; assay: Incucyte cell viability with U2OS; details: human, 10 µM, compound concentration 10 uM; further: filed as whole numbers so only -1 and 0 and 1 occur
[5] = 12 h, 1 µM, compound concentration 1 uM, replicate 1
[6] = 12 h, 1 µM, compound concentration 1 uM, replicate 2
[7] = 12 h, 10 µM, compound concentration 10 uM, replicate 1
[8] = 12 h, 10 µM, compound concentration 10 uM, replicate 2
[9] = 24 h, 1 µM, compound concentration 1 uM, replicate 1
[10] = 24 h, 1 µM, compound concentration 1 uM, replicate 2
[11] = 24 h, 10 µM, compound concentration 10 uM, replicate 1
[12] = 24 h, 10 µM, compound concentration 10 uM, replicate 2
[13] = 48 h, 10 µM, compound concentration 10 uM, replicate 1
[14] = 48 h, 10 µM, compound concentration 10 uM, replicate 2
[15] = 6 h, replicate number 1, timepoint 6 hours
[16] = 12 h, replicate number 1, timepoint 12 hours
[17] = 18 h, replicate number 1, timepoint 18 hours
[18] = 24 h, replicate number 1, timepoint 24 hours
[19] = 0 h, replicate number 2, timepoint 0 hours
[20] = 0 h, replicate number 1, timepoint 0 hours

c1ccc(-c2oc3ncnc(NC[C@@H]4CCCO4)c3c2-c2ccccc2)cc1
Population Apoptotic (%) [1, 5]: 68% and 50% | Population Fragmented Nuclei (%) [1, 5]: 4% | Population Healthy Nuclei (%) [1, 5]: 86% and 84% | Population Mitochondria Different-Phenotype (%) [1, 5]: 12% and 18% | Population Mitotic Cells (%) [1, 5]: 31% and 50% | Population Normal (%) [1, 5]: 98% and 95% | Population Pyknosed Nuclei (%) [1, 5]: 9% and 8% | Total Cell Count [1, 5]: 173 and 152 | Population Apoptotic (%) [1, 6]: 66% and 25% | Population Fragmented Nuclei (%) [1, 6]: 6% | Population Healthy Nuclei (%) [1, 6]: 90% | Population Hoechst High Intensity Objects (%) [1, 6]: 10% and 18% | Population Mitochondria Different-Phenotype (%) [1, 6]: 17% and 35% | Population Mitotic Cells (%) [1, 6]: 33% and 75% | Population Normal (%) [1, 6]: 89% and 81% | Population Pyknosed Nuclei (%) [1, 6]: 7% and 4% | Total Cell Count [1, 6]: 137 and 107 | Population Apoptotic (%) [1, 7]: 78% | Population Fragmented Nuclei (%) [1, 7]: 12% | Population Healthy Nuclei (%) [1, 7]: 64% | Population Hoechst High Intensity Objects (%) [1, 7]: 10% | Population Membrane Permeable-Phenotype (%) [1, 7]: 20% | Population Mitochondria Different-Phenotype (%) [1, 7]: 82% | Population Mitotic Cells (%) [1, 7]: 21% | Population Normal (%) [1, 7]: 89% | Population Pyknosed Nuclei (%) [1, 7]: 22% | Population Tubulin-Different-Phenotype (%) [1, 7]: 93% | Total Cell Count [1, 7]: 137 | Population Apoptotic (%) [1, 8]: 87% | Population Fragmented Nuclei (%) [1, 8]: 14% | Population Healthy Nuclei (%) [1, 8]: 71% | Population Hoechst High Intensity Objects (%) [1, 8]: 6% | Population Membrane Permeable-Phenotype (%) [1, 8]: 34% | Population Mitochondria Different-Phenotype (%) [1, 8]: 56% | Population Mitotic Cells (%) [1, 8]: 12% | Population Normal (%) [1, 8]: 93% | Population Pyknosed Nuclei (%) [1, 8]: 14% | Population Tubulin-Different-Phenotype (%) [1, 8]: 95% | Total Cell Count [1, 8]: 61 | Population Apoptotic (%) [1, 9]: 59% and 70% | Population Fragmented Nuclei (%) [1, 9]: 6% | Population Healthy Nuclei (%) [1, 9]: 79% and 90% | Population Hoechst High Intensity Objects (%) [1, 9]: 2% and 3% | Population Mitochondria Different-Phenotype (%) [1, 9]: 26% and 22% | Population Mitotic Cells (%) [1, 9]: 40% and 30% | Population Normal (%) [1, 9]: 97% and 96% | Population Pyknosed Nuclei (%) [1, 9]: 13% and 5% | Population Tubulin-Different-Phenotype (%) [1, 9]: 83% | Total Cell Count [1, 9]: 198 and 202 | Population Fragmented Nuclei (%) [1, 10]: 4% and 8% | Population Healthy Nuclei (%) [1, 10]: 77% and 87% | Population Hoechst High Intensity Objects (%) [1, 10]: 6% and 8% | Population Mitochondria Different-Phenotype (%) [1, 10]: 19% and 29% | Population Normal (%) [1, 10]: 93% and 91% | Total Cell Count [1, 10]: 153 and 143 | Population Apoptotic (%) [1, 11]: 82% | Population Fragmented Nuclei (%) [1, 11]: 8% | Population Healthy Nuclei (%) [1, 11]: 68% | Population Hoechst High Intensity Objects (%) [1, 11]: 12% | Population Membrane Permeable-Phenotype (%) [1, 11]: 34% | Population Mitochondria Different-Phenotype (%) [1, 11]: 74% | Population Mitotic Cells (%) [1, 11]: 17% | Population Normal (%) [1, 11]: 87% | Population Pyknosed Nuclei (%) [1, 11]: 23% | Population Tubulin-Different-Phenotype (%) [1, 11]: 95% | Total Cell Count [1, 11]: 138 | Population Apoptotic (%) [1, 12]: 100% | Population Fragmented Nuclei (%) [1, 12]: 14% | Population Hoechst High Intensity Objects (%) [1, 12]: 10% | Population Membrane Permeable-Phenotype (%) [1, 12]: 21% | Population Mitochondria Different-Phenotype (%) [1, 12]: 56% | Population Mitotic Cells (%) [1, 12]: 0% | Population Normal (%) [1, 12]: 90% | Population Pyknosed Nuclei (%) [1, 12]: 16% | Population Tubulin-Different-Phenotype (%) [1, 12]: 81% | Total Cell Count [1, 12]: 60 | Population Apoptotic (%) [1, 13]: 70% | Population Fragmented Nuclei (%) [1, 13]: 15% | Population Healthy Nuclei (%) [1, 13]: 57% | Population Hoechst High Intensity Objects (%) [1, 13]: 5% | Population Membrane Permeable-Phenotype (%) [1, 13]: 41% | Population Mitochondria Different-Phenotype (%) [1, 13]: 61% | Population Mitotic Cells (%) [1, 13]: 29% | Population Normal (%) [1, 13]: 94% | Population Pyknosed Nuclei (%) [1, 13]: 26% | Population Tubulin-Different-Phenotype (%) [1, 13]: 89% | Total Cell Count [1, 13]: 134 | Population Apoptotic (%) [1, 14]: 77% | Population Fragmented Nuclei (%) [1, 14]: 12% | Population Healthy Nuclei (%) [1, 14]: 75% | Population Hoechst High Intensity Objects (%) [1, 14]: 10% | Population Membrane Permeable-Phenotype (%) [1, 14]: 62% | Population Mitochondria Different-Phenotype (%) [1, 14]: 27% | Population Mitotic Cells (%) [1, 14]: 22% | Population Normal (%) [1, 14]: 90% | Population Pyknosed Nuclei (%) [1, 14]: 12% | Population Tubulin-Different-Phenotype (%) [1, 14]: 72% | Total Cell Count [1, 14]: 80 | Growth Rate [2, 15]: 0 | Growth Rate [2, 16]: 0 | Growth Rate [2, 17]: 0 | Growth Rate [2, 18]: 0 | Growth Rate [3, 19]: 1 | Growth Rate [3, 15]: 0 | Growth Rate [3, 16]: 0 | Growth Rate [3, 17]: 0 | Growth Rate [3, 18]: 0 | Growth Rate [4, 20]: 1 | Growth Rate [4, 19]: 0 | Growth Rate [4, 15]: 1 | Growth Rate [4, 16]: 0 | Growth Rate ([4]; 12 h, replicate number 2, timepoint 12 hours): 1 | Growth Rate [4, 17]: 0 | Growth Rate [4, 18]: 0 | Growth Rate ([4]; 24 h, replicate number 2, timepoint 24 hours): 1

Cl.Cn1c2c(c3ccc(Cl)c(Cl)c31)C(C#N)C1(CCNCC1)NC2=O (stereo not given)
Population Apoptotic (%) [1, 5]: 30% | Population Fragmented Nuclei (%) [1, 5]: 2% | Population Healthy Nuclei (%) [1, 5]: 90% | Population Hoechst High Intensity Objects (%) [1, 5]: 1% | Population Mitochondria Different-Phenotype (%) [1, 5]: 14% | Population Mitotic Cells (%) [1, 5]: 69% | Population Normal (%) [1, 5]: 98% | Population Pyknosed Nuclei (%) [1, 5]: 7% | Population Tubulin-Different-Phenotype (%) [1, 5]: 19% | Total Cell Count [1, 5]: 137 | Population Apoptotic (%) [1, 6]: 0% | Population Fragmented Nuclei (%) [1, 6]: 4% | Population Healthy Nuclei (%) [1, 6]: 94% | Population Hoechst High Intensity Objects (%) [1, 6]: 13% | Population Membrane Permeable-Phenotype (%) [1, 6]: 9% | Population Mitochondria Different-Phenotype (%) [1, 6]: 36% | Population Mitotic Cells (%) [1, 6]: 100% | Population Normal (%) [1, 6]: 86% | Population Pyknosed Nuclei (%) [1, 6]: 0% | Population Tubulin-Different-Phenotype (%) [1, 6]: 38% | Total Cell Count [1, 6]: 159 | Population Apoptotic (%) [1, 7]: 56% | Population Fragmented Nuclei (%) [1, 7]: 20% | Population Healthy Nuclei (%) [1, 7]: 20% | Population Hoechst High Intensity Objects (%) [1, 7]: 3% | Population Membrane Permeable-Phenotype (%) [1, 7]: 53% | Population Mitochondria Different-Phenotype (%) [1, 7]: 80% | Population Mitotic Cells (%) [1, 7]: 43% | Population Normal (%) [1, 7]: 96% | Population Pyknosed Nuclei (%) [1, 7]: 58% | Population Tubulin-Different-Phenotype (%) [1, 7]: 96% | Total Cell Count [1, 7]: 183 | Population Apoptotic (%) [1, 8]: 61% | Population Fragmented Nuclei (%) [1, 8]: 22% | Population Healthy Nuclei (%) [1, 8]: 27% | Population Hoechst High Intensity Objects (%) [1, 8]: 24% | Population Membrane Permeable-Phenotype (%) [1, 8]: 36% | Population Mitochondria Different-Phenotype (%) [1, 8]: 90% | Population Mitotic Cells (%) [1, 8]: 38% | Population Normal (%) [1, 8]: 75% | Population Pyknosed Nuclei (%) [1, 8]: 49% | Population Tubulin-Different-Phenotype (%) [1, 8]: 95% | Total Cell Count [1, 8]: 123 | Population Apoptotic (%) [1, 9]: 40% | Population Fragmented Nuclei (%) [1, 9]: 4% | Population Healthy Nuclei (%) [1, 9]: 88% | Population Hoechst High Intensity Objects (%) [1, 9]: 1% | Population Membrane Permeable-Phenotype (%) [1, 9]: 5% | Population Mitochondria Different-Phenotype (%) [1, 9]: 13% | Population Mitotic Cells (%) [1, 9]: 60% | Population Normal (%) [1, 9]: 98% | Population Pyknosed Nuclei (%) [1, 9]: 6% | Population Tubulin-Different-Phenotype (%) [1, 9]: 26% | Total Cell Count [1, 9]: 129 | Population Apoptotic (%) [1, 10]: 75% | Population Fragmented Nuclei (%) [1, 10]: 3% | Population Healthy Nuclei (%) [1, 10]: 93% | Population Hoechst High Intensity Objects (%) [1, 10]: 10% | Population Membrane Permeable-Phenotype (%) [1, 10]: 8% | Population Mitochondria Different-Phenotype (%) [1, 10]: 29% | Population Mitotic Cells (%) [1, 10]: 25% | Population Normal (%) [1, 10]: 89% | Population Pyknosed Nuclei (%) [1, 10]: 2% | Population Tubulin-Different-Phenotype (%) [1, 10]: 31% | Total Cell Count [1, 10]: 157 | Population Apoptotic (%) [1, 11]: 85% | Population Fragmented Nuclei (%) [1, 11]: 37% | Population Healthy Nuclei (%) [1, 11]: 10% | Population Hoechst High Intensity Objects (%) [1, 11]: 16% | Population Membrane Permeable-Phenotype (%) [1, 11]: 92% | Population Mitochondria Different-Phenotype (%) [1, 11]: 100% | Population Mitotic Cells (%) [1, 11]: 14% | Population Normal (%) [1, 11]: 83% | Population Pyknosed Nuclei (%) [1, 11]: 52% | Population Tubulin-Different-Phenotype (%) [1, 11]: 92% | Total Cell Count [1, 11]: 231 | Population Apoptotic (%) [1, 12]: 76% | Population Fragmented Nuclei (%) [1, 12]: 33% | Population Healthy Nuclei (%) [1, 12]: 17% | Population Hoechst High Intensity Objects (%) [1, 12]: 30% | Population Membrane Permeable-Phenotype (%) [1, 12]: 75% | Population Mitochondria Different-Phenotype (%) [1, 12]: 91% | Population Mitotic Cells (%) [1, 12]: 23% | Population Normal (%) [1, 12]: 69% | Population Pyknosed Nuclei (%) [1, 12]: 49% | Population Tubulin-Different-Phenotype (%) [1, 12]: 91% | Total Cell Count [1, 12]: 164 | Growth Rate [2, 15]: 0 | Growth Rate [2, 16]: 0 | Growth Rate [2, 17]: 0 | Growth Rate [2, 18]: 0 | Growth Rate [3, 15]: 0 | Growth Rate [3, 16]: 0 | Growth Rate [3, 17]: 0 | Growth Rate [3, 18]: 0 | Growth Rate [4, 20]: 0 | Growth Rate [4, 15]: 0 | Growth Rate [4, 16]: 0 | Growth Rate [4, 17]: 0 | Growth Rate [4, 18]: 0
